Common to all, as to type: functional
Test [1] relates to Escherichia coli. The test is described as follows: Escherichia coli DNA cleavage endpoint value which is the minimum amount required (in micro g/mL) to induce detectable cleavage of supercoiled pBR322 substrate to linear form (gyrase). The conditions noted are these: read-out: MIC. The method in brief:
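DNA gyrase A and B subunits were purified from E. coli overproducers. About 2 units of holoenzyme were incubated with pBR322 in Tris-HCl pH 7.5 containing MgCl2, spermidine, DTT, 0.2 mM ATP, BSA and tRNA. Drug was added as 2-fold serial dilutions, and reactions ran for 60 min at 25 °C. Reactions were stopped with SDS and proteinase K, then run on agarose and stained with ethidium. The endpoint was the lowest concentration giving detectable linear DNA.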

For test [2], the system named is Bordetella bronchiseptica. The test is described as follows: In vitro antibacterial activity against aerobically grown Bordetella bronchiseptica (73A009). In outline: (§1)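 Agar dilution MICs. Aerobic strains were tested on brain heart infusion agar and incubated aerobically at 37 °C for 18–20 h.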
Another test concerns Trueperella pyogenes. Briefly: In vitro antibacterial activity against anaerobically grown Actinomyces pyogenes (14D002). The method in brief:
(§2)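 Agar dilution MICs. Anaerobic strains were tested on tryptose agar with 5% bovine blood and incubated 48 h at 39 °C in an anaerobe chamber under N2/CO2/H2 (80:10:10).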

Test [3] has as its system Actinobacillus pleuropneumoniae. The test is described as follows: In vitro antibacterial activity against anaerobically grown Actinobacillus pleuropneumoniae ([…]). In outline: as §2
In a further test the test system is Phocaeicola vulgatus. Briefly: In vitro antibacterial activity against anaerobically grown Bacteroides vulgatus (78D029). In outline: as §2
A further test concerns Staphylococcus aureus. The test is described as follows: In vitro antibacterial activity against aerobically grown Staphylococcus aureus (54B004). In outline: as §1
Test [4] relates to Escherichia coli. The test is described as follows: In vitro antibacterial activity against aerobically grown Escherichia coli (51A538). In outline: as §1
Test [5] is described as follows: In vitro evaluation for antibacterial activity against anaerobically grown Treponema hyodysenteriae (94A007). The conditions noted are these: Brachyspira hyodysenteriae.
The nature of test [6]: In vitro antibacterial activity against Aerobically grown Pasteurella haemolytica (59B018). The settings on record: Mannheimia haemolytica. In outline: as §1
In a further test the test system is Salmonella enterica. Briefly: In vitro antibacterial activity against aerobically grown Salmonella choleraesuis (58B015).
The test system of test [7] is Pasteurella multocida. The test is described as follows: In vitro antibacterial activity against aerobically grown Pasteurella multocida (59A006). In outline: as §1
For a further test, the system named is Clostridium perfringens. Briefly: microbe, parasite or virus in culture.
The test system of test [8] is Pasteurella multocida. The test is described as follows: In vivo protective dose was evaluated against Pasteurella multocida (59A006) in mouse(sc). The settings on record: read-out: PD50. The method in brief: (§3)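 Female CF-1 mice (15 g), groups of 10, challenged ip with 0.5 mL bacterial suspension (P. multocida 59A006 or E. coli 51A266 at 3.0 × 10^8 cfu/mL; S. choleraesuis 58B010 at 8.5 × 10^2 cfu/mL). Drug given sc or po at 30 min, 4 h and 24 h after challenge; survival recorded at 96 h; PD50 by probit analysis.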

Test [9] concerns Escherichia coli. Briefly: In vivo protective dose was evaluated against Escherichia coli (51A266) in mouse(sc). The conditions noted are these: read-out: PD50. The method in brief:
as §3

In brackets after ≈: the same amount, converted by molar mass. Bounds are passed on as bounds.

As for `Cl.O.O=C(O)c1cn(-c2ccc(F)cc2)c2cc(N3CCN4CCC3CC4)c(F)cc2c1=O`, the minimum concentration inducing gyrase-mediated DNA cleavage in the test on Escherichia coli [1] is 0.78 µg/mL. In addition, the MIC in test [2] was found to be 1.56 µg/mL; against Trueperella pyogenes, 3.13 µg/mL; in [3] it was 0.05 µg/mL; against Phocaeicola vulgatus, 0.78 µg/mL; in the test on Staphylococcus aureus, 0.2 µg/mL; in the test with Escherichia coli [4], 0.2 µg/mL. For the same compound, the MIC is 0.78 µg/mL in [5]; 0.1 µg/mL in test [6]; 0.2 µg/mL against Salmonella enterica; 0.02 µg/mL in the test with Pasteurella multocida [7]; 0.1 µg/mL against Clostridium perfringens.

On to `CCn1cc(C(=O)O)c(=O)c2cc(F)c(N3C[C@H]4CCC[C@@H](C3)N4C)cc21`, for which the minimum concentration inducing gyrase-mediated DNA cleavage in the test with Escherichia coli [1] turned out to be 3.12 µg/mL. The MIC in test [2] turned out to be 6.25 µg/mL (≈ 16.7 µM); against Trueperella pyogenes it was 6.25 µg/mL (≈ 16.7 µM); in [3], 0.2 µg/mL (≈ 0.536 µM); against Phocaeicola vulgatus it was 1.56 µg/mL (≈ 4.18 µM); in the test with Staphylococcus aureus, 0.1 µg/mL (≈ 0.268 µM); against Escherichia coli [4] it was 1.56 µg/mL (≈ 4.18 µM). Further, the MIC was 6.25 µg/mL (≈ 16.7 µM) in test [5]; 0.1 µg/mL (≈ 0.268 µM) in test [6]; 1.56 µg/mL (≈ 4.18 µM) with Salmonella enterica; 0.78 µg/mL (≈ 2.09 µM) against Pasteurella multocida [7]; 0.39 µg/mL (≈ 1.04 µM) with Clostridium perfringens.

Regarding `CN1C2CC[C@@H]1CCN(c1cc3c(cc1F)c(=O)c(C(=O)O)cn3C1CC1)C2`, in the test on Escherichia coli [1], the minimum concentration inducing gyrase-mediated DNA cleavage worked out at 3.12 µg/mL. In addition, the MIC in [2] was above 1.56 µg/mL; against Trueperella pyogenes, 3.13 µg/mL (≈ 8.12 µM); in test [3], 0.2 µg/mL (≈ 0.519 µM); with Phocaeicola vulgatus it was 3.13 µg/mL (≈ 8.12 µM); in the test with Staphylococcus aureus, 0.39 µg/mL (≈ 1.01 µM); with Escherichia coli [4], 0.39 µg/mL (≈ 1.01 µM). Also, the MIC in test [5] amounted to 1.56 µg/mL (≈ 4.05 µM); in test [6] it was 0.2 µg/mL (≈ 0.519 µM); against Salmonella enterica it was 0.39 µg/mL (≈ 1.01 µM); in the test with Pasteurella multocida [7] it was 0.05 µg/mL (≈ 0.13 µM); against Clostridium perfringens it was 0.2 µg/mL (≈ 0.519 µM). For the same compound, the ED50 in the test with Pasteurella multocida [8] is 0.43 mg/kg.

For the compound `CCn1cc(C(=O)O)c(=O)c2cc(F)c(N3CC[C@H]4CCC(C3)N4C)c(F)c21`, the minimum concentration inducing gyrase-mediated DNA cleavage in the test on Escherichia coli [1] was 3.12 µg/mL. Also, the MIC in test [2] was 1.56 µg/mL (≈ 3.99 µM); in the test on Trueperella pyogenes it was above 3.13 µg/mL; in test [3] it was 0.78 µg/mL (≈ 1.99 µM); against Phocaeicola vulgatus, above 3.13 µg/mL; with Staphylococcus aureus, 0.78 µg/mL (≈ 1.99 µM); in the test on Escherichia coli [4] it was 0.39 µg/mL (≈ 0.996 µM). Also, the MIC was above 3.13 µg/mL in test [5]; 0.78 µg/mL (≈ 1.99 µM) in test [6]; 1.56 µg/mL (≈ 3.99 µM) in the test with Salmonella enterica; 0.2 µg/mL (≈ 0.511 µM) against Pasteurella multocida [7]; 3.13 µg/mL (≈ 8 µM) against Clostridium perfringens.

In the case of `Cl.O.O=C(O)c1cn(C2CC2)c2cc(N3CCN4CCC3CC4)c(F)cc2c1=O`, in the test on Escherichia coli [1], the minimum concentration inducing gyrase-mediated DNA cleavage stood at 0.39 µg/mL. The MIC came to 0.39 µg/mL in test [2]; 1.56 µg/mL against Trueperella pyogenes; 0.05 µg/mL in [3]; 0.39 µg/mL in the test with Phocaeicola vulgatus; 0.05 µg/mL against Staphylococcus aureus; 0.02 µg/mL against Escherichia coli [4]. Moreover, the MIC was 0.39 µg/mL in test [5]; 0.01 µg/mL in [6]; 0.02 µg/mL in the test with Salmonella enterica; below 0.002 µg/mL in the test on Pasteurella multocida [7]; 0.05 µg/mL against Clostridium perfringens. Moreover, the ED50 in the test with Escherichia coli [9] was determined as 0.09 mg/kg.

Consider `Cl.O.O=C(O)c1cn(CCF)c2c(F)c(N3CCN4CCC3CC4)c(F)cc2c1=O`, for which, in the test with Escherichia coli [1], the minimum concentration inducing gyrase-mediated DNA cleavage came to 0.19 µg/mL. Besides, the MIC in [2] was 6.25 µg/mL; with Trueperella pyogenes, 3.13 µg/mL; in test [3], below 0.05 µg/mL; in the test with Phocaeicola vulgatus, 6.25 µg/mL; in the test with Staphylococcus aureus it was 0.78 µg/mL; with Escherichia coli [4], 0.39 µg/mL. Besides, the MIC in [5] was 6.25 µg/mL; in [6], below 0.05 µg/mL; with Salmonella enterica, 0.2 µg/mL; against Pasteurella multocida [7], 0.2 µg/mL; against Clostridium perfringens, 0.78 µg/mL.

With `CCn1cc(C(=O)O)c(=O)c2cc(F)c(N3CCN4CCC3CC4)c(F)c21.Cl.O`, the minimum concentration inducing gyrase-mediated DNA cleavage with Escherichia coli [1] was 1.56 µg/mL. The MIC was 0.78 µg/mL in [2]; above 3.13 µg/mL against Trueperella pyogenes; 0.05 µg/mL in test [3]; 1.56 µg/mL with Phocaeicola vulgatus; 0.39 µg/mL in the test with Staphylococcus aureus; 0.2 µg/mL with Escherichia coli [4]. In addition, the MIC in [5] was 1.56 µg/mL; in test [6], 0.2 µg/mL; against Salmonella enterica it was 0.2 µg/mL; against Pasteurella multocida [7], 0.1 µg/mL; against Clostridium perfringens, 0.78 µg/mL.
